Test results: ChEMBL document CHEMBL1143407, “In vivo efficacy and pharmacokinetics of voriconazole in an animal model of dermatophytosis” (Antimicrob Agents Chemother, 2007)
Values after ≈ are worked out from the molar mass of the structure shown.

Columns and labels:
[1] = Cmin in guinea pig whole blood at 20 mg/kg/day, po after 3 hrs; assay type: ADME, organism-based, Cavia porcellus; parameters: route oral; conditions: read-out: Cmin
Procedure, shortened: (§1)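 Day 14: three infected guinea pigs received the twelfth 20 mg/kg oral gavage dose. Whole blood was drawn from the eye vein hourly from 1 h. 3-mm full-thickness punch biopsies were taken hourly from the lesion margin over 3 h. Blood was precipitated with acetonitrile. Biopsies were extracted 6 h in acetonitrile-ammonium phosphate with freeze-thaw cycles. Total drug was measured by isocratic RP-18 HPLC (LLOQ 0.2 μg/ml).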

[2] = Drug level in guinea pig interstitial fluid at 20 mg/kg/day, po after 3 hrs; assay type: ADME, organism-based, Cavia porcellus; parameters: route oral; conditions: read-out: Drug uptake
Procedure, shortened: (§2)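 Day 14: the first three treated guinea pigs, infected and dosed as above, were studied under anesthesia. Dermal microdialysis catheters were placed in normal and inoculated skin and perfused with isotonic NaCl at 1 μl/min. Probes were calibrated beforehand by retrodialysis (5 and 10 μg/ml). Dialysates were collected every 30 min for 3 h after the twelfth 20 mg/kg oral dose. Unbound level = 100 × C_dialysate/RR, by isocratic RP-18 HPLC.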

Paraphyton cookei = assay: Antimicrobial activity against Microsporum cookei; assay type: functional
[3] = Drug level in guinea pig whole blood at 20 mg/kg/day, po after 3 hrs; assay type: ADME, organism-based, Cavia porcellus; parameters: route oral; conditions: read-out: Drug uptake; procedure, shortened: as §1
[4] = Cmax in guinea pig skin biopsy specimen at 20 mg/kg/day, po after 3 hrs; assay type: ADME, organism-based, Cavia porcellus, Zone of skin; parameters: dose 20 mg/kg/day, route oral; procedure, shortened: as §1
Microsporum canis [5] = assay: Antifungal activity against Microsporum canis infected in guinea pig dermatophytosis model assessed as colony count per specimen at 20 mg/kg/day, po administered 12 days measured after 14 days; assay type: functional
Procedure, shortened: (§3)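 Female guinea pigs (418 to 482 g) were inoculated on shaved skin with M. canis clinical-isolate microconidia at about 8 × 10⁵ conidia/ml. Oral solution was given by gavage at 20 mg/kg/day on days 3 to 14; controls were untreated (n = 8 per group). Skin scrapings were cultured on SAB with cycloheximide/chloramphenicol for 28 days and CFU per specimen counted. Groups were compared by Wilcoxon two-sample test.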

[6] = Cmax in guinea pig whole blood at 20 mg/kg/day, po after 3 hrs; assay type: ADME, organism-based, Cavia porcellus; parameters: dose 20 mg/kg/day, route oral; procedure, shortened: as §1
Microsporum canis [7] = assay: Antifungal activity against Microsporum canis infected in guinea pig dermatophytosis model assessed as colony count per specimen at 20 mg/kg/day, po after 7 days; assay type: functional; procedure, shortened: as §3
[8] = Cmax in guinea pig skin at 20 mg/kg/day, po after 3 hrs; assay type: ADME, organism-based, Cavia porcellus, Zone of skin; parameters: dose 20 mg/kg/day, route oral; procedure, shortened: as §1
Nannizzia gypsea = assay: Antimicrobial activity against Microsporum gypseum; assay type: functional
Microsporum canis [9] = assay: Antifungal activity against Microsporum canis infected in guinea pig dermatophytosis model assessed as colony count per specimen at 20 mg/kg/day, po after 3 days; assay type: functional; procedure, shortened: as §3
Microsporum distortum = assay: Antimicrobial activity against Microsporum distortum; assay type: functional
Microsporum audouinii = assay: Antimicrobial activity against Microsporum audouinii; assay type: functional
Microsporum canis [10] = assay: Antimicrobial activity against Microsporum canis; assay type: functional
Procedure, shortened: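 MIC was determined by CLSI M38-A broth dilution, modified to use 10⁵ CFU/ml inoculum and 10 days incubation at 25°C. The organism was a clinical M. canis isolate, tested in triplicate.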

[11] = Drug level in guinea pig skin biopsy specimen at 20 mg/kg/day, po after 3 hrs; assay type: ADME, organism-based, Cavia porcellus, Zone of skin; parameters: route oral; conditions: read-out: Drug uptake; procedure, shortened: as §1
[12] = Cmin in guinea pig skin biopsy specimen at 20 mg/kg/day, po after 3 hrs; assay type: ADME, organism-based, Cavia porcellus, Zone of skin; parameters: route oral; conditions: read-out: Cmin; procedure, shortened: as §1
Microsporum canis [13] = assay: Antifungal activity against Microsporum canis infected in guinea pig dermatophytosis model assessed as colony count per specimen at 20 mg/kg/day, po administered 12 days measured after 17 days; assay type: functional; procedure, shortened: as §3
[14] = Cmax in guinea pig interstitial fluid at 20 mg/kg/day, po after 3 hrs; assay type: ADME, organism-based, Cavia porcellus; parameters: dose 20 mg/kg/day, route oral; procedure, shortened: as §2
Nannizzia nana = assay: Antimicrobial activity against Microsporum nanum; assay type: functional

C[C@@H](c1ncncc1F)[C@](O)(Cn1cncn1)c1ccc(F)cc1F [VORICONAZOLE] gave a concentration at 3 h [1] of 4000 ng/mL, a concentration at 3 h [2] of 1400 ng/mL and an MIC (Paraphyton cookei) of 0.01 µg/mL (≈ 0.0286 µM). For the same molecule, the concentration at 3 h [3] was 6300 ng/mL, the Cmax [4] was 35900 ng/g and the Activity (Microsporum canis [5]) was 0.3. It also gave a Cmax [6] of 7700 ng/mL, an Activity (Microsporum canis [7]) of 4.1 and a Cmax [8] of 28100 ng/g. For the same molecule, the MIC (Nannizzia gypsea) was 0.01 µg/mL (≈ 0.0286 µM), the Activity (Microsporum canis [9]) was 6.4 and the MIC (Microsporum distortum) was 0.01 µg/mL (≈ 0.0286 µM). It also gave an MIC (Microsporum audouinii) of 0.01 µg/mL (≈ 0.0286 µM), an MIC (Microsporum canis [10]) of 0.25 µg/mL (≈ 0.716 µM) and a concentration at 3 h [11] of 18300 ng/g. The concentration at 3 h [12] was 9100 ng/g, the Activity (Microsporum canis [13]) was 0.2 and the Cmax [14] was 2000 ng/mL. It also gave an MIC (Nannizzia nana) of 0.01 µg/mL (≈ 0.0286 µM).
